# Reference: paper PMC11152992 (Nature, 2024)
# Key:
# [1] = Mouse brain tissue binding; assay type: in vitro ADME; conditions: for % Compound remaining at 4 h: 37 °C; for fraction unbound at 4 h, 5 µM: mouse, mouse brain tissue
# 5-HT1A = biological target: T1, 5-HT1A (Homo sapiens, UniProt P08908); experiment: 5-HT1A-mediated Gi1 activation, BRET; assay type: cell-based; conditions: for maximum drug effect (Emax): 5-HT1A-mediated activation of Gi1, BRET; for EC50: read-out: Gi BRET EC50, 5-HT1A-mediated Gi1 activation, HEK293-T cells; for 5-HT1A efficacy (in words): Gi BRET, compared with serotonin; for selectivity for 5-HT1A > 5-HT2A: Gi BRET at 5-HT1A versus Gq BRET at 5-HT2A
# T1 sequence (P08908 1-422): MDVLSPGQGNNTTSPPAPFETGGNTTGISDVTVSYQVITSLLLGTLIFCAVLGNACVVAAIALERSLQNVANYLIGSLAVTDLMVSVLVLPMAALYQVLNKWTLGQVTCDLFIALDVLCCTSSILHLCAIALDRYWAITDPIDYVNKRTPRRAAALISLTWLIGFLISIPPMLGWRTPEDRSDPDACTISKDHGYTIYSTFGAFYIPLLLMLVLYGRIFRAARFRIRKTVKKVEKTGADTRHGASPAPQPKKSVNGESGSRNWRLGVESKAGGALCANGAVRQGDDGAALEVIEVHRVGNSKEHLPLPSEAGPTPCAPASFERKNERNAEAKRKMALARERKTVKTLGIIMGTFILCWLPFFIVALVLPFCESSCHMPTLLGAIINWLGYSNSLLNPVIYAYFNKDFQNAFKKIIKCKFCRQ
# 5-HT2A(V366N) = 5-HT2A(V366N) (Homo sapiens, UniProt P28223, V366N); conditions: 5-HT2A V366N versus wild type
# 5-HT2A(V366N), sequence (P28223 whole entry V366N): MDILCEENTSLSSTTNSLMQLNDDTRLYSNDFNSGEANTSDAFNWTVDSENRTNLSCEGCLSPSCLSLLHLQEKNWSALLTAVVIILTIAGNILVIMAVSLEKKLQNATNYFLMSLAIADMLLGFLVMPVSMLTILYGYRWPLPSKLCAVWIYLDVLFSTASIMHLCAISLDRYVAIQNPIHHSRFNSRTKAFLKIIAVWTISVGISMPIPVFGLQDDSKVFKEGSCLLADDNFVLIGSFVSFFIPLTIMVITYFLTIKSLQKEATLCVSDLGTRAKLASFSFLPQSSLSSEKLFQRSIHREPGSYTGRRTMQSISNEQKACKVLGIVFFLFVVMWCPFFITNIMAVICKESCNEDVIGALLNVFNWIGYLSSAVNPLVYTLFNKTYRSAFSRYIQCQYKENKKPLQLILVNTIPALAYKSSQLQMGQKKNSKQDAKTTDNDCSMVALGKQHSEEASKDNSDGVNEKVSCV
# 5-HT2A = 5-HT2A (Homo sapiens, UniProt P28223); experiment: 5-HT2A-mediated Gq activation, BRET; assay type: cell-based; conditions: for decrease in 5-HT2A potency: relative to 5-MeO-DMT
# 5-HT2A, sequence (P28223 whole entry): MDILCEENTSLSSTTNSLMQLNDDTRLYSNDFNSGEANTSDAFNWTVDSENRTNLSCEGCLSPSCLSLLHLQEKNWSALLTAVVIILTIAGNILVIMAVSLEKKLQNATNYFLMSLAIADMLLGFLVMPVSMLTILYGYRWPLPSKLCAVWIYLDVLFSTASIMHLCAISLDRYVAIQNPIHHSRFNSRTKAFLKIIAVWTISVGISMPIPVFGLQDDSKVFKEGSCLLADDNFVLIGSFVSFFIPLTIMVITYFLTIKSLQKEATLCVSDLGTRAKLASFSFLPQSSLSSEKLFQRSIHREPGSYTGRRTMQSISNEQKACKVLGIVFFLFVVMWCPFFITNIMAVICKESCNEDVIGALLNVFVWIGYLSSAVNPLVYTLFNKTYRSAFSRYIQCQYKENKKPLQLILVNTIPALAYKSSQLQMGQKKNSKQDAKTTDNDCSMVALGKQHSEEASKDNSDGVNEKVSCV
# [2] = test system: chronic social defeat stress mice; experiment: Sucrose preference test after chronic social defeat stress; assay type: in vivo, C57BL/6J mice
# In short: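 Chronic social defeat was 10 days of 10-min bouts by CD-1 aggressors in male C57BL/6J mice. On day 10, stressed mice were housed singly and habituated to two water bottles, then given a two-bottle choice between water and 1% sucrose. Data were pooled from two independent experiments.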
# [3] = test system: locomotor activity (measure of 5-HT1A activation); experiment: Open-field locomotion assay; assay type: in vivo, C57BL/6J mice; conditions: mice, s.c.
# In short: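 Male C57BL/6J mice aged 10–15 weeks were habituated for 30 min, then pretreated with vehicle or WAY-100635 (1 or 2 mg kg⁻¹ s.c.). Test compound followed 15 min later, s.c. at 0.1–3 or 0.3–10 mg kg⁻¹. Mice were placed immediately in a clear arena lit at about 330 lux. Observers were blinded; total locomotion was recorded automatically over 30 min, n = 7–8 per group.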
# [4] = test system: head-twitch response (measure of 5-HT2A activation); experiment: Head-twitch response; assay type: in vivo, C57BL/6J mice; conditions: mice
# 5-HT1A(A365N) = experiment: 5-HT1A-Gi BRET at mutant receptor A365N; assay type: cell-based, human; conditions: 5-HT1A A365N versus wild type
# 5-HT2A(N343A) = 5-HT2A(N343A) (Homo sapiens, UniProt P28223, N343A); experiment: 5-HT2A-Gq BRET at mutant receptor N343A; assay type: cell-based; conditions: 5-HT2A N343A versus wild type
# 5-HT2A(N343A), sequence (P28223 whole entry N343A): as the sequence (P28223 whole entry V366N) above, with N343A, N366V counted along it
# [5] = biological target: serotonin transporter (SERT) (Homo sapiens, UniProt P31645); experiment: Serotonin transporter uptake inhibition; assay type: cell-based
# serotonin transporter (SERT), sequence (P31645 whole entry, species assumed): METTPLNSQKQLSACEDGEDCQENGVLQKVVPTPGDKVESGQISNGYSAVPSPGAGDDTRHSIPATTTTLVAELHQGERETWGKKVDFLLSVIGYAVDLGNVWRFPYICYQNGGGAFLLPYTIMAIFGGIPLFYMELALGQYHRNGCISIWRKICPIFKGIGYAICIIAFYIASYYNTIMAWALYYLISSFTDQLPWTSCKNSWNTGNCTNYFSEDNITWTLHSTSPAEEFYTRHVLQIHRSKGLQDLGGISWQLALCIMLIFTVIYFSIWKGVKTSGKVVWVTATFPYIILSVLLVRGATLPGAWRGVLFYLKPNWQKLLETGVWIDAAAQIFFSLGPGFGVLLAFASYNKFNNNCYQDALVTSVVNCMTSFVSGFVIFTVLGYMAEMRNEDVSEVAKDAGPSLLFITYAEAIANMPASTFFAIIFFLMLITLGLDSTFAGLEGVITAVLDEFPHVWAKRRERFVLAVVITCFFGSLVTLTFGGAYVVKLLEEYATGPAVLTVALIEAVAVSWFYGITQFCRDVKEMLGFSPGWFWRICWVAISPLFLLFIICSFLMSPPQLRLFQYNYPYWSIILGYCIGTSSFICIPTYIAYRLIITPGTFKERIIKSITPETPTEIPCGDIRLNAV
# [6] = test system: other neurotransmitter transporters (OCT1, OCT2, PMAT); experiment: OCT1, OCT2 and PMAT uptake inhibition; assay type: cell-based
# [7] = test system: all other G protein-coupled 5-HT receptors; experiment: Off-target activity at 5-HT receptors; assay type: cell-based, human; conditions: compared with activity at 5-HT1A
# [8] = Human plasma protein binding; assay type: in vitro ADME; conditions: for % Compound remaining at 4 h: 37 °C
# [9] = Pharmacokinetics in plasma and brain after s.c. administration; assay type: in vivo, C57BL/6 male mice; conditions: mice; for AUClast / Cmax: 1 mg/kg SC
# In short: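 Male C57BL/6 mice (27; 3 per time point) received a subcutaneous solution formulation. Retro-orbital blood (~60 μl) was taken under light isoflurane at 0.083–12 h. Plasma and brain levels were measured by LC–MS/MS with non-compartmental analysis: Cmax and Tmax as observed, AUClast by linear trapezoidal rule, Kp calculated. For plasma protein binding, compound was spiked at 5 μM final into mouse plasma and dialysed 4 h at 37 °C.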
# [10] = Mouse plasma protein binding; assay type: in vitro ADME; conditions: for % Compound remaining at 4 h: 37 °C; for fraction unbound at 4 h, 5 µM: mouse, mouse plasma
# [11] = test system: chronic social defeat stress mice; experiment: Social interaction; assay type: in vivo, C57BL/6J mice
# In short: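 Male C57BL/6J mice, 8 weeks old, had 10 consecutive days of 10-min defeat by a new CD-1 aggressor each day, then were housed overnight across a partition; controls were pair-housed and handled daily. Drug or vehicle was given 1 h after the last defeat, with SI testing 24 h later. The interaction ratio was interaction-zone time, target vs no-target; corner time and no-target locomotion were also scored. Pooled from three experiments; two-way ANOVA; resilient (>1) vs susceptible (<1) compared by Fisher's exact test.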
structure (smiles),measurement,setting,value
"NC(=O)N1c2ccccc2C=Cc2ccccc21 [Carbamazepine, reference compound]",% Compound remaining at 4 h,[1],96%
same,"fraction unbound at 4 h, 5 µM","[1]; pH 7.4, % Unbound",0.118
same,"fraction unbound at 4 h, 5 µM","[1]; pH 7.4, fu",0.118
"O=C1CC2(CCCC2)CC(=O)N1CCCCN1CCN(c2ncccn2)CC1 [buspirone, reference compound]",maximum drug effect (Emax),5-HT1A,93.4 % of 5-HT
"COc1ccc2[nH]cc(CCN3CC=CC3)c2c1F [4-F,5-MeO-3-PyrrolineT]",EC50,5-HT1A,0.22 nM
"COc1ccc2[nH]cc(CCN3CCCCC3)c2c1 [5-MeO-PipT, 5-methoxypiperidinyl-tryptamine]",EC50,5-HT1A,88.5 nM
same,loss of potency at 5-HT1A,5-HT1A; relative to 5-MeO-PyrT,~42 fold
"CCN(CC)C(=O)[C@@H]1C=C2c3cccc4[nH]cc(c34)C[C@H]2N(C)C1 [LSD, lysergic acid diethylamide]",effect of V366N mutation on signalling efficacy at 5-HT2A (in words),5-HT2A(V366N),increase in signalling efficacy
"COc1ccc2[nH]cc(CCN(C)C)c2c1F [4-F,5-MeO-DMT]",increase in potency at 5-HT1A,5-HT1A; relative to 5-MeO-DMT,14 fold
same,decrease in 5-HT2A potency,5-HT2A,3 fold
"COc1ccccc1N1CCN(CCN(C(=O)C2CCCCC2)c2ccccn2)CC1 [WAY-100635, reference compound]","increase of sucrose preference in stressed mice, treatment alone",[2]; stressed mice,not significant
"N#Cc1ccc2[nH]cc(CCCCN3CCN(c4ccc5oc(C(N)=O)cc5c4)CC3)c2c1 [vilazodone, reference compound]",lowest concentration showing activity,"5-HT1A; 5-HT1A Gi BRET, suspected slow binding kinetics",30 pM
same,maximum drug effect (Emax),5-HT1A,97.4 % of 5-HT
CCN(C)CCc1c[nH]c2ccc(OC)cc12 [5-MeO-MET],5-HT1A efficacy (in words),5-HT1A,full efficacy
same,EC50,5-HT1A,25.9 nM
same,locomotor activity in the open-field test (in words),[3],dose-dependent locomotor suppression
same,HTR (in words),[4]; following co-administration of the 5-HT1A-selective antagonist WAY-100635,strong dose-dependent activity
"O=C1CCc2ccc(OCCCCN3CCN(c4cccc(Cl)c4Cl)CC3)cc2N1 [aripiprazole, reference compound]",maximum drug effect (Emax),5-HT1A,77.1 % of 5-HT
"COc1ccc2[nH]cc(CCN3CCCC3)c2c1 [5-MeO-PyrT, 5-methoxy-N,N-pyrrolidinyl-tryptamine]",selectivity for 5-HT1A > 5-HT2A,5-HT1A,> 38 fold
same,increase in 5-HT1A > 5-HT2A selectivity,"5-HT1A; cyclization of the amine moiety alone, relative to 5-MeO-DMT",approximately 38 fold
same,EC50,5-HT1A,2.1 nM
same,increase in potency at 5-HT1A,5-HT1A; relative to 5-MeO-DMT,about 12 fold
same,decrease in 5-HT2A potency,5-HT2A,about 3 fold
"CN(C)CCc1c[nH]c2ccc(O)cc12 [5-OH-DMT, bufotenine]",decrease in potency by A365N mutation,5-HT1A(A365N),about 18 fold
"CN(C)CCc1c[nH]c2ccc(O)c(F)c12 [4-F,5-OH-DMT]",decrease in potency by N343A mutation,5-HT2A(N343A),~19 fold
"COc1ccc2[nH]cc(CCN3CCCC3)c2c1F [4-F,5-MeO-PyrT, 4-fluoro, 5-methoxypyrrolidinyl-tryptamine]",activity at the serotonin transporter (in words),[5],substantially reduced activity
same,activity at other neurotransmitter transporters (in words),[6],substantially reduced activity
same,activity at other 5-HT receptors (in words),[7],substantially reduced activity
same,maximum drug effect (Emax),5-HT1A,102.8 % of 5-HT
same,selectivity for 5-HT1A > 5-HT2A,5-HT1A,greater than 800 fold
same,EC50,5-HT1A,0.37 nM
same,% Bound Mean,[1],82.5%
same,% Recovery,[1],88%
same,% Unbound,[1],17.5%
same,brain tissue binding,[1],82.5%
same,fu,[1],0.175
same,% Compound remaining at 4 h,[1],96%
same,% Bound R1,"[1]; replicate 1, 4 h at 37 °C",84.3%
same,EC50,"5-HT2A; read-out: Gq BRET EC50, 5-HT2A-mediated Gq activation",300 nM
same,% Bound Mean,[8]; Human Plasma,26.01%
same,% Recovery,[8]; Human Plasma,81.8%
same,% Unbound,[8]; Human Plasma,73.99%
same,fu,[8]; Human Plasma,0.740
same,% Compound remaining at 4 h,[8]; Human Plasma,97.9%
same,% Bound R1,"[8]; Human Plasma, replicate 1, 4 h at 37 °C",22.19%
same,AUClast,[9]; Brain,128.34 ng·h/mL
same,Cmax,[9]; Brain,143.35 ng/mL
same,AUClast,[9]; Plasma,26.40 ng·h/mL
same,Cmax,[9]; Plasma,44.02 ng/mL
same,time within which compound was largely cleared,[9]; 1 mg kg^-1 s.c.,≤ 2 h
same,total brain-to-plasma ratio,[9]; 1 mg kg^-1 s.c.,3.3
same,unbound brain-to-plasma ratio,[9]; 1 mg kg^-1 s.c.,0.91
same,time of peak brain penetration,"[9]; 1 mg kg^-1 s.c., following drug administration",30 min
same,estimated free drug concentration in the brain at Tmax,"[9]; s.c. dose of 1 mg kg^-1, at 82.5% brain tissue binding",about 100 nM
same,locomotor activity in the open-field test (in words),[3],dose-dependent locomotor suppression
same,lowest dose that produced suppression of locomotion,[3],0.03 mg/kg
same,% Bound Mean,[10]; Mouse Plasma,37.36%
same,% Recovery,[10]; Mouse Plasma,84.7%
same,% Unbound,[10]; Mouse Plasma,62.64%
same,fu,[10]; Mouse Plasma,0.626
same,% Compound remaining at 4 h,[10]; Mouse Plasma,105.6%
same,% Bound R1,"[10]; Mouse Plasma, replicate 1, 4 h at 37 °C",32.04%
same,HTR (in words),"[4]; doses up to 3 mg kg^-1, in the presence or absence of WAY-100635",did not produce notable HTR
same,sucrose preference in stressed mice relative to vehicle-treated animals,"[2]; 1 mg kg^-1 s.c., 1% sucrose two-bottle choice",significantly increased sucrose preference
same,social avoidance phenotype (decreased interaction ratio) in stress-exposed mice,"[11]; 1 mg kg^-1 s.c. 1 h after last defeat, SI test 24 h later",rescued
same,"interaction ratio in control mice, drug versus vehicle","[11]; 1 mg kg^-1 s.c., non-stressed mice",did not show any distinguishable differences in IR
same,increased time in the corners of the arena in defeated mice,[11]; drug-treated stressed mice,no longer observed
same,number of resilient mice (SI ratio > 1),[11]; drug-treated versus vehicle-treated stressed mice,increased the number of resilient mice
COc1ccc2[nH]cc(CCN3CC=CC3)c2c1 [5-MeO-3-PyrrolineT],EC50,5-HT1A,0.3 nM
same,further increase in potency at 5-HT1A,5-HT1A; relative to 5-MeO-PyrT,around eightfold
"CC(=O)CC(c1ccccc1)c1c(O)c2ccccc2oc1=O (stereo not shown) [Warfarin, reference compound]",% Compound remaining at 4 h,[8]; Human Plasma,108.8%
same,"fraction unbound at 4 h, 5 µM","[8]; human, human plasma, pH 7.4, % Bound R2, Human Plasma, replicate 2, 4 h at 37 °C",0.015
same,% Compound remaining at 4 h,[10]; Mouse Plasma,103.3%
same,"fraction unbound at 4 h, 5 µM","[10]; pH 7.4, % Bound R2, Mouse Plasma, replicate 2, 4 h at 37 °C",0.067
same,"fraction unbound at 4 h, 5 µM","[10]; pH 7.4, % Unbound",0.064
same,"fraction unbound at 4 h, 5 µM","[10]; pH 7.4, fu",0.064
CCN(CC)CCc1c[nH]c2ccc(OC)cc12 [5-MeO-DET],5-HT1A efficacy (in words),5-HT1A,full efficacy
same,EC50,5-HT1A,37.1 nM
"CN(C)CCc1c[nH]c2ccccc12 [DMT, N,N-dimethyltryptamine, reference compound]",effect of N343A mutation on potency (in words),5-HT2A(N343A),minor effects
